How the values were obtained:
Type in all cases: functional, cell-based
SMMC-7721 = assay: Cytotoxicity against human SMMC7721 cells after 48 hrs by MTT assay; settings: SMMC-7721, 48 h
How it was run: (§1)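 Cells kept in RPMI-1640 or DMEM with 10% FBS, 37 °C, 5% CO2; adherent cells allowed to attach 12 h in 96-well plates. Exposed in triplicate to 0.0625, 0.32, 1.6, 8 and 40 μM for 48 h, cisplatin and paclitaxel as positive controls. MTT (100 μg/well) added for 4 h at 37 °C, lysis in 20% SDS/50% DMF, OD at 595 nm; IC50 by Reed–Muench method.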

A549 = assay: Cytotoxicity against human A549 cells after 48 hrs by MTT assay; settings: A549, 48 h; how it was run: as §1
MCF7 = assay: Cytotoxicity against human MCF7 cells after 48 hrs by MTT assay; settings: MCF7, 48 h; how it was run: as §1
SW480 = assay: Cytotoxicity against human SW480 cells after 48 hrs by MTT assay; settings: SW480, 48 h; how it was run: as §1
HL-60 = assay: Cytotoxicity against human HL60 cells after 48 hrs by MTT assay; settings: HL-60, 48 h; how it was run: as §1

CC(=O)O[C@H]1C(=O)[C@@]2(C)[C@H]([C@H](OC(=O)c3ccccc3)[C@]3(O)C[C@H](OC(=O)[C@H](O)[C@@H](NC(=O)c4ccccc4)c4ccccc4)C(C)=C1C3(C)C)[C@]1(OC(C)=O)CO[C@@H]1C[C@@H]2O [PACLITAXEL]
IC50 (SMMC-7721): < 0.008 µM
IC50 (A549): < 0.008 µM
IC50 (MCF7): < 0.008 µM
IC50 (SW480): < 0.008 µM
IC50 (HL-60): < 0.008 µM

CC[C@]12C=CCN3Cc4c(n(c5ccccc5c4=O)[C@@H](c4cc5c(cc4OC)NC4=C(C(=O)OC)C[C@]6(CC)C=CCN7CC[C@@]45[C@@H]76)C1)[C@@H]32
IC50 (SMMC-7721): 10.6 µM
IC50 (A549): 7.23 µM
IC50 (MCF7): 3.61 µM
IC50 (SW480): 2.71 µM
IC50 (HL-60): 3.03 µM

CC[C@]12C=CCN3Cc4c(n(c5ccccc5c4=O)[C@@H](c4cc5c(cc4OC)NC4=C(C(=O)OC)C[C@]6([C@@H](C)O)C=CCN7CC[C@@]45[C@@H]76)C1)[C@@H]32
IC50 (SMMC-7721): 15.3 µM
IC50 (A549): 16.2 µM
IC50 (MCF7): 12.1 µM
IC50 (SW480): 13.9 µM
IC50 (HL-60): 9.6 µM

From ChEMBL document CHEMBL3102807, “Angustifonines A and B, cytotoxic bisindole alkaloids from Bousigonia angustifolia” (J Nat Prod, 2014)
